Bioassay records: PubChem, several laboratories
In the library only some 4.3% were active in any assay of this set; here they are far more common.
TAAR1 ag – human TAAR1 agonism | Q96RJ0 | CHO RD-HGA16 TAAR1, Fluo-8 calcium fluorescence; vehicle wells 0%, saturating PEA agonist 100% | activation, % at 3 µM | 360,000 tested, 0.99% active | AID 624467;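 active = activation above the mean activation of all test compounds in the run plus 3 SD, cut at about 38% in these data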
Target sequence (Q96RJ0 whole entry, looked up): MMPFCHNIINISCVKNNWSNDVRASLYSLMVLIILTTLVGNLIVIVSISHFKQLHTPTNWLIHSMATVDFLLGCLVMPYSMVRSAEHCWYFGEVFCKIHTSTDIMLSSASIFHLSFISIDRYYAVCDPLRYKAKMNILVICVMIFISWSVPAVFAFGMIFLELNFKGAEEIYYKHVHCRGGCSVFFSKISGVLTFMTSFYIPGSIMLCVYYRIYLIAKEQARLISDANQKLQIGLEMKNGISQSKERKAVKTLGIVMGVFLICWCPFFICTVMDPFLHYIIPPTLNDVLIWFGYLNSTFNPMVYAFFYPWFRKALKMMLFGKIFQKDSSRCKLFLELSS
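Test system: RD-HGA16 (CHO) cells co-expressing Gα16 and hTAAR1 | Doses: Single dose, 3 µM | Schedule: 17-24 h seeding, 75 min 37 °C dye, 30 min RT | Evaluation: % activation from peak over basal fluorescence ratio, DMSO-to-PEA scaled | Technique: Kinetic Fluo-8 calcium fluorescence | Benchmarks: Low control DMSO, high control PEA (EC100)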
HTR2A ag – agonists of mouse serotonin 5-HT2A receptor (HTR2A). P35363. CHO-K1 mHTR2A beta-arrestin complementation, luminescence; percent of 30 µM serotonin response. activation, % at 7.6 µM. 360,000 tested, 0.66% active. AID 624169;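 active = activation above a run cutoff, the mean activation of all tested compounds plus 3 SD, cut at about 14% in these data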;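 also: 0% = plate median of compound wells and 100% = 30 µM serotonin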
MC4R antagonist – human MC4R antagonism in cAMP assay. P32245. MC4R-expressing cells, MTII-stimulated cAMP, LANCE TR-FRET. inhibition, % at 6.5 µM. 360,000 tested, 0.48% active. AID 540295;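 active = inhibition above its plate's cutoff, the mean of tested wells on that plate plus 3 SD, cut at about 29% in these data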;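 also: 0% = Melanotan II alone and 100% = Melanotan II plus saturating MCL0020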
Target sequence (P32245 whole entry, looked up): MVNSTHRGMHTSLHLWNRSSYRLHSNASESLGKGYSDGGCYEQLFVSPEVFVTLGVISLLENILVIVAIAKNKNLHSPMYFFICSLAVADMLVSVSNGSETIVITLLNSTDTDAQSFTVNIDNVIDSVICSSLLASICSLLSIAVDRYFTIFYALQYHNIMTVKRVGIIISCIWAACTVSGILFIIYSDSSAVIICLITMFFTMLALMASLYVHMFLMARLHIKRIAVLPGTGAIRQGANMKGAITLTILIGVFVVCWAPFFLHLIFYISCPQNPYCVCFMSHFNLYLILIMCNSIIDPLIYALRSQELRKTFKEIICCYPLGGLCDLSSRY
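Material – human MC4R-expressing U2OS cells · Repeats – no replicates · Detection – TR-FRET with Eu-cAMP and labeled anti-cAMP, 671 nm · Times – compound 30 min, challenge 1 h, detection 1 h · Compound – single nominal compound dose of 6.5 µM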
B2AR ag – activates human beta-2 adrenergic receptor causing internalization; P07550; Am2.2-beta2AR cells, FAP receptor internalization, flow cytometry; response, % (no concentration beside the values); 340,000 tested, 0.43% active; AID 504454;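 active = response above a set limit, near 3 SD of response in nonfluorescent compounds, cut at about 42% in these data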
MC4R ag barr – agonists of human melanocortin 4 receptor (MC4R) beta-arrestin | AID 540308 | activation, % at 8.9 µM | P32245 | U2OS MC4R beta-arrestin complementation, luminescence; percent of melanotan II response, DMSO zero | 360,000 tested, 0.98% active;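 active = activation above a per-plate cutoff, the mean activation of sample wells on that plate plus 3 SD, cut at about 8% in these data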
TAAR1 antag – antagonists of human TAAR1; AID 624466; 360,000 tested, 1.5% active; Q96RJ0; inhibition, % at 3 µM; CHO RD-HGA16 TAAR1, Fluo-8 calcium fluorescence, antagonist;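 active = inhibition above a per-plate cutoff, the mean inhibition of test compounds on that plate plus 3 SD, cut at about 49% in these data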;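 also: 0% = DMSO plus EC80 beta-PEA response and 100% = DMSO alone without agonist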
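test system = CHO RD-HGA16 cells bearing hTAAR1 | replication = singlicate | controls = DMSO-only wells and EC80 β-PEA-stimulated wells | reagent = EC80 β-phenethylamine stimulus | read-out basis = percent inhibition of PEA-evoked calcium signal, max/basal emission ratio | schedule = seeding 17-24 h prior, 75-min 37 °C, 30-min RT dye loading | signal = kinetic Fluo-8 calcium fluorescence measurement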
MC4R barr ag – human MC4R beta-arrestin agonism confirmation | U2OS MC4R beta-arrestin recruitment, luminescence; scaled DMSO 0%, Melanotan II 100% | shares compounds with MC4R ag barr | AID 602192 | activation, % at 8.9 µM | 2,400 tested, 31% active;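 active = mean activation across replicates above the hit cutoff set in the earlier primary screen, cut at about 8% in these data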
MOR-DOR barr ag – OPRM1-OPRD1 heterodimer agonism counter-screen; AID 602194; activation, % at 9.2 µM; U2OS PathHunter beta-arrestin, beta-gal luminescence; percent of deltorphin B response, DMSO zero; shares compounds with MC4R ag barr; 2,400 tested, 5.8% active;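 active = mean activation across replicates exceeds the hit threshold derived in the earlier primary screen, cut at about 18% in these data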;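 also: 100% = deltorphin B at 0.9 µM final and 0% = DMSO alone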
* hit, by the source's call; / = no result given.

SMILES	TAAR1 ag	HTR2A ag	MC4R antagonist	B2AR ag	MC4R ag barr	TAAR1 antag	MC4R barr ag	MOR-DOR barr ag
CCOc1ccc(N2C(=O)CC(Sc3ccccc3C(=O)O)C2=O)c([N+](=O)[O-])c1 (centres undefined)	0	1	25	-2	-1	6	/	/
Cc1ccc(N2C(=O)/C(=C/c3ccco3)SC2=S)cc1	3	-2	-1	16	23*	0	4	5
Cc1cc(NC(=O)c2cccc(Br)c2)n[nH]1	4	4	-3	-1	2	2	/	/
COc1ccc(-n2c(O)c(/C=N/NS(=O)(=O)c3ccc(C)cc3)c3ccccc3c2=O)cc1OC	21	-1	6	-362	1	42	/	/
CC(=C/c1ccco1)/C=N/NC(=O)CSc1nnc(SCc2ccc(C)cc2)s1	-1	-5	8	-1	20*	4	3	5
Cc1ccc(C(=O)NCC(=O)OCc2c(F)cccc2Cl)cc1	9	-2	11	5	0	-34	/	/
Cc1cccc(NC(=O)CNC(=O)c2sc3ccccc3c2Cl)n1	1	2	4	-3	11*	3	-1	13
COc1ccc(-c2nc3cc(NC(=O)c4ccc5c(c4)OCO5)ccc3o2)cc1	1	2	-1	4	2	13	/	/
O=C(Cc1cccs1)Nc1ccc(-c2nnc(-c3ccco3)o2)cc1	8	0	7	5	11*	22	4	6
Cc1cccc(C(=O)N2CCCC(N3CCN(c4ccccc4)CC3)C2)n1 (centres undefined)	0	2	0	-1	-2	9	/	/
CCn1nnnc1SCC(=O)Nc1nc2ccccc2s1	8	-9	11	1	2	5	/	/
O=C(NNC(=O)c1ccccc1-n1cccc1)c1cccnc1	3	3	7	/	-1	-10	/	/
Nc1ccc(-c2nc(-c3ccccc3)nc3ccccc23)cc1	1	3	5	-10	2	-2	/	/
O=C1/C(=C/c2cccc([N+](=O)[O-])c2)CSc2ccc(Cl)cc21	4	-1	5	-24	11*	-16	-1	2
CCCCCn1c(SCC(=O)OCC)nc2cc(C(=O)NCc3ccco3)ccc2c1=O	0	-1	12	6	13*	7	2	31*
COc1cccc(C(=O)Nc2nnc(-c3ccc(OC)cc3OC)s2)c1	-1	-6	10	-4	1	5	/	/
CC1CCC(C(C)C)C(OC(=O)C[n+]2cc(-c3ccc(Cl)cc3)n3c2CCC3)C1 (centres undefined)	5	-7	14	-14	17*	-19	4	4
COc1ccc(CCNC(=O)CCSc2nc(-c3ccco3)cc(C(F)(F)F)n2)cc1	-2	2	-1	-10	18*	2	-1	2
N#Cc1c2ccc(OCC(=O)NCc3ccco3)cc2n2ccccc12	6	-3	12	-6	14*	-5	3	5
COc1ccccc1NC(=S)NC(=O)c1ccc(Cn2cc(Br)cn2)cc1	1	1	-24	-28	24*	10	12*	12
COc1ccccc1C(=O)N1CCN(C(=O)[C@@H](Cc2ccccc2)NC(=O)[C@H]2O[C@@H](n3ccc(=O)[nH]c3=O)[C@H](O)[C@@H]2O)CC1	3	/	/	/	/	-31	/	/
CCOC(=O)c1cc(S(=O)(=O)N2CCN(C3CCCCC3)CC2)cn1C	2	-2	12	-1	-1	-35	/	/
O=[N+]([O-])c1ccc2c(c1)C(=Nc1ccccc1)c1ccccc1-2	1	5	-5	-1	11*	-21	2	4
Oc1ccccc1CNCC12CC3CC(CC(C3)C1)C2	3	-8	3	7	1	-10	/	/
COc1ccc2c(c1)CCCC2NS(=O)(=O)OCC(Cl)(Cl)Cl (centres undefined)	19	1	9	5	10*	31	3	10
SMILES	TAAR1 ag	HTR2A ag	MC4R antagonist	B2AR ag	MC4R ag barr	TAAR1 antag	MC4R barr ag	MOR-DOR barr ag
CCN(CC(=O)Nc1ccc(C)c(F)c1)CC(=O)NC(C)(C)C	9	-4	6	0	-2	-11	/	/
Cc1cc(NC(=O)c2ccc(-c3ccccc3[N+](=O)[O-])o2)no1	4	-8	0	9	-1	2	/	/
Cn1nc(-c2ccccc2)cc1NC(=O)Nc1ccc(C(C)(C)C)cc1	6	1	7	15	12*	17	1	5
Nc1ccc(O)cc1C(=O)OCC(=O)c1ccc(C2CCCCC2)cc1	-2	9	7	4	21*	-7	12*	14
COCCCN(C(=O)c1ccccc1F)c1nc(-c2ccc(OC)cc2)cs1	1	-4	2	3	-1	13	/	/
CN(C)c1ccc(NC(=O)CCN2C(=O)c3cccc([N+](=O)[O-])c3C2=O)cc1	2	1	11	-2	1	-13	/	/
N=c1n(CCN2CCCCC2)c2ccccc2n1CC(=O)c1cccc([N+](=O)[O-])c1	-1	-14	-4	-1	11*	-13	5	/
CN1CCN(C2=CC3=CC(=C(C#N)C#N)CCC3CC2)CC1 (centres undefined)	/	3	-24	-845	15*	/	14*	7
O=C(COC(=O)/C=C/c1cccs1)Nc1ccc2ccccc2c1	7	2	7	0	16*	-8	3	7
COc1ccc(-c2cc(NC(C)=O)c3ncc(-c4cccc(C(C)=O)c4)n3c2)cc1OC	5	-7	13	/	26*	27	27*	2
CC1CCN(S(=O)(=O)c2ccc(NC(=O)Cn3nnc(-c4ccccc4F)n3)cc2)CC1	6	2	-6	3	12*	-8	15*	7
Cc1cccc(NC(=O)C2C3CCC4C(CCC32)C4(Cl)Cl)c1 (centres undefined)	0	1	7	1	13*	27	2	2
COc1ccc(Cl)cc1NS(=O)(=O)c1c(C)[nH]c(=O)[nH]c1=O	0	8	12	0	-2	-6	/	/
O=C(Oc1ccc(NC(=O)c2cc3c(cc2Br)OCO3)cc1)c1ccccc1	5	-2	5	12	14*	6	6	6
